Experimental findings from ChEMBL document CHEMBL1146084, “Discovery of orally efficacious melanin-concentrating hormone receptor-1 antagonists as antiobesity agents. Synthesis, SAR, and biological evaluation of bicyclo[3.1.0]hexyl ureas” (J Med Chem, 2006) are described below.

The structures appear in SMILES notation. Calls of active or inactive are those of the source. The rule behind the calls is not given here.

Data set [1] concerns Mus musculus. As to the kind of experiment: Reduction of food intake in orally dosed C57BL/6N DIO mouse after 24 hrs at 30 mg/kg relative to control. The format is functional. The following applies: for Food intake (% of vehicle control): route oral. Summed up: (§1)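 Male C57Bl/6NCrl:BR mice made obese on a 45%-fat diet, individually housed, 12 h light/dark, 22 °C; acclimated to oral 20% hydroxypropyl-β-cyclodextrin vehicle for 2-3 days. Single oral 30 mg/kg dose in 20% HPβCD; food intake weighed to 0.01 g at 2, 6 and 24 h, expressed as % of vehicle ± SEM.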

For data set [2], the system named is Mus musculus. Briefly: Reduction of food intake in orally dosed C57BL/6N DIO mouse after 6 hrs at 30 mg/kg relative to control. The class given is functional. The following applies: route oral. In short, it runs like this: as §1
The nature of data set [3]: (§2) AUC (0-6h) in rat at 10 mg/kg, po. The format is ADME, organism-based, Plasma. Set-up: time < 6 hr, dose 10 mg/kg, route oral. The following applies: plasma.
In data set [4] the target is Melanin-concentrating hormone receptor 1 (Mus musculus) (UniProt Q8JZL2). Briefly: Receptor occupancy ex vivo by displacement of [125I]S36057 binding from MCHR1 in C57BL/6N mouse brain after 6 hrs at 30 mg/kg, po. The format is functional, organism-based. Set-up: dose 30 mg/kg. In short, it runs like this:
(§3)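 Male C57Bl/6NCrl:BR mice given vehicle (HPβCD) or compound orally; killed by CO2 at 6 or 24 h post-dose (chronic studies: 24 h after last daily dose, n = 3/group). 16 µm frozen caudate putamen sections incubated 30 min at room temperature with 700 pM [125I]-S36057 in MCH-R1 binding buffer; 1 µM MCH defines nonspecific binding. Phosphorimager quantitation; % inhibition versus vehicle.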

For data set [5] the target is unchanged. Briefly: Receptor occupancy ex vivo by displacement of [125I]S36057 binding from MCHR1 in C57BL/6N mouse brain after 24 hrs at 30 mg/kg, po. The class given is functional, organism-based. Set-up: dose 30 mg/kg. Summed up: as §3
(Displacement assays read how much labelled ligand stays bound in the presence of the test substance.)

The subject of data set [6] is Mus musculus. Briefly: Reduction of food intake in orally dosed C57BL/6N DIO mouse after 2 hrs at 30 mg/kg relative to control. On the set-up: Activity: scale not given: the % may be the effect or the level left. The format is functional. The conditions noted are these: route oral. In short, it runs like this: as §1
Data set [7] addresses T1, Melanin-concentrating hormone receptor 1 (Homo sapiens, UniProt Q99705). As to the kind of experiment: Inhibition of MCH-mediated calcium influx in CHO cells expressing human MCHR1 by FLIPR assay. The format is functional, cell-based. Summed up: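 After two washes, treated with vehicle (buffer, 2% DMSO) or compound, then stimulated with 30 nM MCH; intracellular Ca²⁺ change read by FLIPR.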

Data set [8] can be described thus: Ratio of drug level in brain against plasma in rat after 6 hrs at 10 mg/kg, po. The format is ADME, organism-based. On the set-up: dose 10 mg/kg, route oral.
Data set [9] can be described thus: (§4) AUC (0-24h) in rat at 10 mg/kg, po. The class given is ADME, organism-based, Plasma. On the set-up: time < 24 hr, dose 10 mg/kg, route oral. The conditions noted are these: plasma.
Data set [10] has as its target T1, Melanin-concentrating hormone receptor 1. As to the kind of experiment: Displacement of [125I]MCH from human MCHR1 expressed in CHO cell. The class given is cell-based.
The test system of data set [11] is Rattus norvegicus. Described as §2. The format is ADME, organism-based, Plasma. On the set-up: time < 6 hr, dose 10 mg/kg, route oral. The conditions noted are these: in vivo, 6 h.
For data set [12], the system named is Mus musculus. Briefly: Change in body weight of C57BL/6N DIO mouse relative to control after 5 days at 10 mg/kg, po. The class given is functional. Summed up: (§5)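 DIO male C57Bl/6NCrl:BR mice (45%-fat diet, individually housed), acclimated to vehicle dosing, given compound orally once daily in 20% HPβCD for 5 or 28 days, n = 11/group. Body weight (to 0.1 g) and food intake from preweighed 3-3.5 g pellets (to 0.01 g) recorded daily; cumulative intake and % weight change at endpoint versus vehicle, ± SEM.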

For data set [13], the system named is Mus musculus. Briefly: Reduction of cumulative food intake in C57BL/6N DIO mouse relative to control after 5 days at 10 mg/kg, po. The class given is functional. Summed up:
as §5

A short description of data set [14]: Half life in rat at 10 mg/kg, iv. The format is ADME, organism-based. Set-up: dose 10 mg/kg, route intravenous. The following applies: in vivo.
The test system of data set [15] is Rattus norvegicus. As to the kind of experiment: Bioavailability in rat at 10 mg/kg, iv or po. The class given is ADME, organism-based. The conditions noted are these: in vivo.
For data set [16], the system named is Mus musculus. Briefly: Change in body weight of C57BL/6N DIO mouse relative to control after 28 days at 30 mg/kg, po. The class given is functional. In short, it runs like this: as §5
In data set [17] the test system is Rattus norvegicus. The data set is described as §4. The following applies: in vivo, 24 h. Set-up: time < 24 hr, dose 10 mg/kg, route oral. The format is ADME, organism-based, Plasma.
Data set [18] has as its system Mus musculus. As to the kind of experiment: Reduction of cumulative food intake in C57BL/6N DIO mouse relative to control after 28 days at 30 mg/kg, po. The class given is functional. In short, it runs like this:
as §5

In data set [19] the test system is Mus musculus. As to the kind of experiment: Reduction of cumulative food intake in C57BL/6N DIO mouse relative to control after 5 days at 30 mg/kg, po. The class given is functional. Summed up:
as §5

For data set [20], the system named is Mus musculus. As to the kind of experiment: Reduction of cumulative food intake in C57BL/6N DIO mouse relative to control after 28 days at 10 mg/kg, po. The class given is functional. Summed up:
as §5

The target in data set [21] is Melanin-concentrating hormone receptor 1 (Mus musculus) (UniProt Q8JZL2). The conditions noted are these: C57BL/6N, Brain, 10 mg/kg.
Data set [22] deals with Mus musculus. Briefly: Change in body weight of C57BL/6N DIO mouse relative to control after 5 days at 30 mg/kg, po. The format is functional. In short, it runs like this:
as §5

The subject of data set [23] is Rattus norvegicus. Briefly: Volume of distribution in rat at 10 mg/kg, iv or po. The conditions noted are these: in vivo. On the set-up: dose 10 mg/kg, route oral. The class given is ADME, organism-based.
The test system of data set [24] is Mus musculus. Briefly: Change in body weight of C57BL/6N DIO mouse relative to control after 28 days at 10 mg/kg, po. The class given is functional. In short, it runs like this:
as §5

Sequence of Melanin-concentrating hormone receptor 1 (Mus musculus) (Q8JZL2 whole entry): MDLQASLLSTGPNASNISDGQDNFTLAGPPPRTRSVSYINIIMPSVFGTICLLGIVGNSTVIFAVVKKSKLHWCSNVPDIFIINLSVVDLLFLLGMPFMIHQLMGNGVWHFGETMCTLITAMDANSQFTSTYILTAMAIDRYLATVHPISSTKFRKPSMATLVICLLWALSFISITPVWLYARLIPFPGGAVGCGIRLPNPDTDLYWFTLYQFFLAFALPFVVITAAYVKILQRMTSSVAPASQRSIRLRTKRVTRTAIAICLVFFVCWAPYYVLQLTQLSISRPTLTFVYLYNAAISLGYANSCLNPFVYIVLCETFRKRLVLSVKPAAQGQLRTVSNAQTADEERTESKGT
T1 sequence (Q99705 whole entry): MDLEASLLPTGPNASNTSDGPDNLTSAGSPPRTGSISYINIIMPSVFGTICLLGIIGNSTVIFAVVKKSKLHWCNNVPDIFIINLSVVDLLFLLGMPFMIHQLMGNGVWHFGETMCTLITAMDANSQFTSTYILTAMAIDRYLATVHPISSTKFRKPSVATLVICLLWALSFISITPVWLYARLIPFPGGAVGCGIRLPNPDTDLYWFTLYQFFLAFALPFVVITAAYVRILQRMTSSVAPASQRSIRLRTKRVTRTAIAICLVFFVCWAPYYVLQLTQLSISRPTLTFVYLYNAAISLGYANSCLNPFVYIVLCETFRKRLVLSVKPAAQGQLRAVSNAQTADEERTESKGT

For the compound `CN1CCN(CCCN(C(=O)Nc2ccc(F)c(Cl)c2)[C@@H]2CC[C@]3(c4ccc(OC(F)(F)F)cc4)C[C@H]23)CC1` (relative stereo), the “Food intake (% of vehicle control)” value in data set [1] turned out to be 85.9%; in data set [2], 80.5%. This compound also showed an AUC(0-t) at 6 h in [3] of 578 ng·h/mL. In addition, the values for the Activity in data set [4], in [5] and in [6] were 96%, 15% and 86.2%, respectively.

Take `N#Cc1cccc([C@]23CC[C@@H](N(CCN4CC[C@H](O)C4)C(=O)Nc4ccc(F)c(C(F)(F)F)c4)C[C@H]2C3)c1`: the result in data set [1] was Active. Further, the Kb in data set [7] turned out to be 11 nM. Further, the Kp at 6 h in data set [8] stood at 1.1. In data set [9], this compound showed an AUC(0-t) at 24 h of 16.4 µM·h. Further, in data set [10], affinity was put at a Ki of 15.1 nM. Moreover, the Activity in data set [4] was determined as 73%.

For the compound `N#Cc1cccc([C@]23CC[C@@H](N(CCN4CC[C@@H](O)C4)C(=O)Nc4ccc(F)c(Cl)c4)C[C@H]2C3)c1`, the outcome in [1] was inactive. In data set [8], the Kp at 6 h came out at 0.7. In [9], this compound had an AUC(0-t) at 24 h of 14 µM·h. Further, in [4], the Activity is 58%.

With `N#Cc1cccc([C@]23CC[C@@H](N(CCCCN4CCOCC4)C(=O)Nc4ccc(F)c(C(F)(F)F)c4)[C@H]2C3)c1` (relative stereo), the “Food intake (% of vehicle control)” value worked out at 94.1% in [1] and 83.4% in [2]. The same compound returned a Ki in [10] of 2.5 nM. In [3], the AUC(0-t) at 6 h worked out at 450 ng·h/mL. Also, in data set [4], the Activity turned out to be 64%. Moreover, in data set [6], the “Food intake (% of vehicle)” value is reported as 88%.

On to `N#Cc1cccc([C@]23CC[C@@H](N(CCCCN4CCCCC4)C(=O)Nc4ccc(F)c(C(F)(F)F)c4)[C@H]2C3)c1` (relative stereo), for which the figures for the “Food intake (% of vehicle control)” value in [1] and in data set [2] were 102% and 101.1%, respectively. The same compound showed an AUC(0-t) at 6 h in data set [3] of 1160 ng·h/mL. In [4], the Activity came to 72%. The “Food intake (% of vehicle)” value in data set [6] is listed as 92%.

`N#Cc1cccc([C@]23CC[C@@H](N(CCN4CC[C@@H](O)C4)C(=O)Nc4ccc(F)c(Cl)c4)[C@H]2C3)c1` (stereo in doubt; (+)-23c) had a Ki in data set [10] of 13 nM. The compound further returned an AUC in data set [11] of 585 ng·h/mL.

`N#Cc1cccc([C@]23CC[C@@H](N(CCN4CC[C@@H](O)C4)C(=O)Nc4ccc(F)c(Cl)c4)[C@H]2C3)c1` (stereo in doubt; (-)-23d) displayed an AUC in data set [11] of 2404 ng·h/mL.

Turning to `CN1CCN(CCCN(C(=O)Nc2ccc(F)c(C(F)(F)F)c2)[C@@H]2CC[C@]3(c4ccc(C#N)cc4)C[C@H]23)CC1` (relative stereo), the Activity in [12] was -2.26%; in [13] it was 14.9 g; in data set [16] it was -9.83%; in data set [18], 79.4 g; in [19], 11.7 g; in [20], 87 g. The Activity in [22] is -6.04%; in data set [4] it was 99%; in data set [5], 58%; in data set [24] it was -1.48%. Also, the “Food intake (% of vehicle control)” value in data set [1] was 78.1%; in data set [2], 76%. The same compound had a half-life in data set [14] of 4 h. The F in [15] stood at 27%. The Kb in data set [7] is 1.9 nM. Further, the AUC in data set [17] is 3.9 µM·h; in [11], 642 ng·h/mL. Further, in data set [10], the Ki turned out to be 2.7 nM. In data set [21], this compound gave an inhibition of over 65%. In addition, the Vdss in data set [23] is 5.6 L/kg. Besides, in data set [6], the “Food intake (% of vehicle)” value was 77.3%.

By AUC(0-t) is commonly meant the area under the concentration-time curve up to a stated or last time point. Usually Kp stands for tissue or fluid exposure divided by exposure in the circulation. In general, Ki refers to a measure of affinity in units of concentration, obtained from inhibition or displacement. Broadly, the AUC is the area under the concentration-time curve, a measure of exposure. In general, half-life refers to the time in which the quantity being followed falls by half. By inhibition is commonly meant the share of the control response that was lost under treatment.
